Data from ChEMBL document CHEMBL2346548, “Design, synthesis, and structure-activity relationship studies of tryptanthrins as antitubercular agents” (J Nat Prod, 2013).
≈ marks a conversion by molar mass, not a printed value.

Key:
[1] = Volume of distribution in Sprague-Dawley rat at 5 mg/kg, iv; type: ADME, organism-based; set-up: dose 5 mg/kg, route intravenous; conditions: in vivo
Procedure, shortened: (§1)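 Male Sprague-Dawley rats (n = 3), single 5 mg/kg iv dose as solution in PEG300/DMSO 50:50; plasma sampled 0.083–24 h, LC-MS bioanalysis; noncompartmental analysis, means.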

[2] = Aqueous solubility in PBS buffer at pH 7.4 by HPLC method; type: physicochemical; conditions: PBS buffer, read-out: solubility
Procedure, shortened: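 Compound at 200 μM final in 2% DMSO in PBS pH 7.4, shaken 24 h at room temperature; quantified by HPLC with photodiode array detection at 230 nm; duplicate, mean reported.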

[3] = Oral bioavailability in Sprague-Dawley rat at 20 mg/kg; type: ADME, organism-based; conditions: in vivo
[4] = Solubility in simulated intestinal fluid at pH 7.6 by HPLC method; type: physicochemical
Procedure, shortened: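 Simulated intestinal fluid medium; each analogue 200 μM final in 2% DMSO, shaken 24 h at room temperature, then HPLC with photodiode array read at 230 nm; duplicate, means given.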

[5] = Metabolic stability in human liver microsomes assessed as parent compound remaining at 1 uM incubated for 1 hr by HPLC-MS/MS method; type: ADME, Microsome; conditions: read-out: Stability
Procedure, shortened: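 Pooled mixed-gender human liver microsomes (0.3 mg/mL protein), 1 μM compound with NADP-regenerating system in phosphate buffer pH 7.4, 1 h at 37 °C; parent measured at start and end by HPLC-MS/MS; duplicate means.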

[6] = Cmax in C57BL/6 mouse at 40 mg/kg, po; type: ADME, organism-based; set-up: dose 40 mg/kg, route oral; conditions: in vivo
Procedure, shortened: (§2)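 Female C57BL/6 mice, single 40 mg/kg oral gavage; three mice per time point; plasma at 30 min to 24 h, LC-MS; noncompartmental parameters reported as means.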

[7] = AUC (0 to infinity) in Sprague-Dawley rat at 20 mg/kg, po; type: ADME, organism-based; set-up: time infinity, dose 20 mg/kg, route oral; conditions: plasma
[8] = Tmax in Sprague-Dawley rat at 20 mg/kg, po; type: ADME, organism-based; set-up: dose 20 mg/kg, route oral; conditions: in vivo
[9] = AUC (0 to infinity) in C57BL/6 mouse at 40 mg/kg, po; type: ADME, organism-based; set-up: dose 40 mg/kg, route oral, time infinity; conditions: plasma
[10] = Clearance in Sprague-Dawley rat at 5 mg/kg, iv; type: ADME, organism-based; set-up: dose 5 mg/kg, route intravenous; conditions: in vivo; procedure, shortened: as §1
[11] = system: Mycobacterium tuberculosis; assay: Antitubercular activity against Mycobacterium tuberculosis H37Rv incubated at 37 degC for 14 days in presence of 40% human serum by microplate alamar blue assay; type: functional; conditions: 336 h
Procedure, shortened: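 This is the MABA run in 7H9 broth containing 40% human serum. Compounds were 2-fold serially diluted, and wells were inoculated with H37Rv at 2 × 10⁵ CFU/mL. Incubation was at 37 °C for 14 days, then Alamar Blue was added. MIC was the lowest concentration preventing the blue-to-pink colour change.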

[12] = system: Vero; assay: Cytotoxicity against african green monkey Vero cells; type: cell-based, Chlorocebus sabaeus; conditions: Chlorocebus sabaeus, Vero; read-out: IC50
[13] = Permeability across apical to basolateral side in human Caco2 cells incubated for 1 hr at 37 degC by HPLC-MS/MS method; type: ADME, cell-based; conditions: Caco-2
Procedure, shortened: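 TC7 (Caco-2 subclone) monolayer; 10 μM compound in 1% DMSO in HBSS-MES pH 6.5 on apical donor side, basolateral receiver pH 7.4; shaken 1 h at 37 °C; receiver sampled, HPLC-MS/MS; duplicate means.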

[14] = Cmax in Sprague-Dawley rat at 20 mg/kg, po; type: ADME, organism-based; set-up: dose 20 mg/kg, route oral; conditions: in vivo
[15] = Efflux ratio in human Caco2 cells incubated for 1 hr at 37 degC by HPLC-MS/MS method; type: ADME, cell-based; conditions: Caco-2
[16] = Elimination half life in Sprague-Dawley rat at 5 mg/kg, iv; type: ADME, organism-based; set-up: dose 5 mg/kg, route intravenous; conditions: in vivo, read-out: beta t1/2 (converted); procedure, shortened: as §1
[17] = Protein binding in human plasma at 10 uM incubated for 8 hrs at 37 degC by equilibrium dialysis method; type: ADME, cell-free; conditions: read-out: PPB (converted)
Procedure, shortened: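 Equilibrium dialysis: 10 μM compound in 1% DMSO in human plasma vs 0.05 M phosphate buffer pH 7.5 across 12–14 K cutoff membrane, at least 8 h at 37 °C; HPLC-photodiode detection at 230 nm; duplicate means.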

[18] = Permeability across basolateral to apical side in human Caco2 cells incubated for 1 hr at 37 degC by HPLC-MS/MS method; type: ADME, cell-based; conditions: Caco-2
[19] = system: Mycobacterium tuberculosis; assay: Antitubercular activity against Mycobacterium tuberculosis H37Rv incubated at 37 degC for 7 days by microplate alamar blue assay; type: functional; conditions: Mycobacterium tuberculosis, H37Rv, 168 h
Procedure, shortened: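 Mtb H37Rv was grown in 7H9 broth with glycerol, Casitone, 10% OADC and 0.05% Tween 80 to OD600 0.4. Compounds were 2-fold serially diluted from DMSO stocks in 7H9, and wells were inoculated at 2 × 10⁵ CFU/mL. After 7 days at 37 °C, Alamar Blue was added and read after a further 24 h. MIC was the lowest concentration preventing the blue-to-pink change.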

[20] = Tmax in C57BL/6 mouse at 40 mg/kg, po; type: ADME, organism-based; set-up: dose 40 mg/kg, route oral; conditions: in vivo; procedure, shortened: as §2
[21] = Solubility in simulated gastric fluid at pH 1.5 by HPLC method; type: physicochemical
Procedure, shortened: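 Compound at 200 μM final in 2% DMSO in simulated gastric fluid, shaken 24 h at room temperature; HPLC-photodiode array detection at 230 nm; duplicate means.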

[22] = system: Mycobacterium tuberculosis; assay: Antitubercular activity against non-replicating Mycobacterium tuberculosis H37Rv incubated for 10 days by LORA method; type: functional; conditions: 240 h
Procedure, shortened: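 H37Rv carrying pFCA-luxAB was adapted to low oxygen by gradual self-depletion in a sealed, slowly stirred flask. It was then exposed to compounds for 10 days under anaerobic conditions. Cultures recovered for 28 h in ambient oxygen before n-decanal substrate was added and luminescence read. MIC was the lowest concentration giving a 90% reduction in luminescence versus untreated controls.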

[23] = AUC (0 to infinity) in Sprague-Dawley rat at 5 mg/kg, iv; type: ADME, organism-based; set-up: time infinity, dose 5 mg/kg, route intravenous; conditions: plasma
[24] = Half life in Sprague-Dawley rat at 20 mg/kg, po; type: ADME, organism-based; set-up: dose 20 mg/kg, route oral; conditions: in vivo
[25] = system: Mycobacterium tuberculosis; assay: Antitubercular activity against Mycobacterium tuberculosis Erdman ATCC 35801 infected in C57BL/6 mouse assessed as viable bacterial load in spleen at 200 mg/kg/day through gavage 5 days per week for 4 weeks starting on 10th day post-infection (reference value: 4.79 +/- 0.21 log10CFU/spleen); type: functional
[26] = system: Salmonella typhimurium; assay: Mutagenicity in Salmonella typhimurium TA100 assessed as mean revertant colonies at 0.25 to 240 ug/well in presence of rat liver S9 fraction; type: toxicity, organism-based; conditions: salmonella enterica subsp. enterica serovar typhimurium
Procedure, shortened: (§3)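 MicroAmes: strains preincubated with or without Aroclor-induced rat liver S9, duplicate wells, six concentrations 0.25–250 μg equivalents/well; DMSO vehicle, 4-nitroquinoline-N-oxide (−S9) and 2-aminoanthracene (+S9) positive controls; revertant colonies counted; cytotoxicity noted as reduced revertants or background lawn; precipitation recorded.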

[27] = system: Salmonella typhimurium; assay: Mutagenicity in Salmonella typhimurium TA98 assessed as mean revertant colonies at 0.25 to 240 ug/well in absence of rat liver S9 fraction; type: toxicity, organism-based; conditions: salmonella enterica subsp. enterica serovar typhimurium; procedure, shortened: as §3
[28] = Half life in C57BL/6 mouse at 40 mg/kg, po formulated in 0.5% methylcellulose; type: ADME, organism-based; set-up: dose 40 mg/kg, route oral; conditions: in vivo; procedure, shortened: as §2
[29] = Tmax in C57BL/6 mouse at 40 mg/kg, po formulated in 0.5% methylcellulose; type: ADME, organism-based; set-up: dose 40 mg/kg, route oral; conditions: in vivo; procedure, shortened: as §2
[30] = system: Salmonella typhimurium; assay: Mutagenicity in Salmonella typhimurium TA98 assessed as mean revertant colonies at 0.25 to 240 ug/well in presence of rat liver S9 fraction; type: toxicity, organism-based; conditions: salmonella enterica subsp. enterica serovar typhimurium; procedure, shortened: as §3
[31] = system: Mycobacterium tuberculosis; assay: Antitubercular activity against Mycobacterium tuberculosis Erdman ATCC 35801 infected in C57BL/6 mouse assessed as viable bacterial load in lung at 200 mg/kg twice daily through gavage 5 days per week for 4 weeks starting on 10th day post-infection (reference value: 6.49 +/- 0.10 log10CFU/lung); type: functional
[32] = system: Salmonella typhimurium; assay: Mutagenicity in Salmonella typhimurium TA100 assessed as mean revertant colonies at 0.25 to 240 ug/well in absence of rat liver S9 fraction; type: toxicity, organism-based; conditions: salmonella enterica subsp. enterica serovar typhimurium; procedure, shortened: as §3
[33] = system: Salmonella typhimurium; assay: Toxicity in Salmonella typhimurium TA100 assessed as compound level per well causing cytotoxicity at 0.25 to 240 ug/well in absence of rat liver S9 fraction; type: organism-based; conditions: salmonella enterica subsp. enterica serovar typhimurium; procedure, shortened: as §3
[34] = AUC (0 to infinity) in C57BL/6 mouse at 40 mg/kg, po formulated in 0.5% methylcellulose; type: ADME, organism-based; set-up: dose 40 mg/kg, route oral, time infinity; conditions: in vivo
[35] = Cmax in C57BL/6 mouse at 40 mg/kg, po formulated in 30% HP-beta-CD; type: ADME, organism-based; set-up: dose 40 mg/kg, route oral; conditions: in vivo; procedure, shortened: as §2
[36] = Tmax in C57BL/6 mouse at 40 mg/kg, po formulated in 30% HP-beta-CD; type: ADME, organism-based; set-up: dose 40 mg/kg, route oral; conditions: in vivo; procedure, shortened: as §2
[37] = system: Mycobacterium tuberculosis; assay: Antitubercular activity against Mycobacterium tuberculosis Erdman ATCC 35801 infected in C57BL/6 mouse assessed as viable bacterial load in lung at 200 mg/kg/day through gavage 5 days per week for 4 weeks starting on 10th day post-infection (reference value: 6.49 +/- 0.10 log10CFU/lung); type: functional
[38] = Cmax in C57BL/6 mouse at 40 mg/kg, po formulated in 0.5% methylcellulose; type: ADME, organism-based; set-up: dose 40 mg/kg, route oral; conditions: in vivo; procedure, shortened: as §2
[39] = system: Mycobacterium tuberculosis; assay: Antitubercular activity against Mycobacterium tuberculosis Erdman ATCC 35801 infected in C57BL/6 mouse assessed as viable bacterial load in spleen at 200 mg/kg twice daily through gavage 5 days per week for 4 weeks starting on 10th day post-infection (reference value: 4.79 +/- 0.21 log10CFU/spleen); type: functional
[40] = system: Salmonella typhimurium; assay: Toxicity in Salmonella typhimurium TA100 assessed as compound level per well causing cytotoxicity at 0.25 to 240 ug/well in presence of rat liver S9 fraction; type: organism-based; conditions: salmonella enterica subsp. enterica serovar typhimurium; procedure, shortened: as §3
[41] = AUC (0 to infinity) in C57BL/6 mouse at 40 mg/kg, po formulated in 30% HP-beta-CD; type: ADME, organism-based; set-up: time infinity, dose 40 mg/kg, route oral; conditions: plasma

Compound	Vd [1]	solubility [2]	bioavailability [3]	solubility [4]	remaining at 1 h, 1 µM [5]	AUC(0-inf) [7]	Tmax [8]	clearance [10]	MIC [11]	IC50 [12]	Papp A→B at 1 h [13]	Cmax [14]	efflux ratio at 1 h [15]	half-life [16]	fraction unbound at 8 h, 10 µM [17]	Papp B→A at 1 h [18]	MIC [19]	solubility [21]	MIC90 [22]	AUC(0-inf) [23]	further results
O=C1c2cc(C(=O)N3CCCCC3)ccc2-n2c1nc1ccccc1c2=O	6.21 L/kg	16.3 µM (≈ 5.86 µg/mL)	3.16%	27.5 µM (≈ 9.88 µg/mL)	105%	140 ng·h/mL	1 h	81 mL/min/kg	2 µg/mL	> 10 µg/mL	59.9 ×10⁻⁶ cm/s	30 ng/mL	> 1	0.88 h	0.011	26 ×10⁻⁶ cm/s	0.25 µg/mL (≈ 0.696 µM)	10.2 µM (≈ 3.67 µg/mL)	> 10 µg/mL	1070 ng·h/mL	Cmax [6]: 112 ng/mL; AUC(0-inf) [9]: 1300 ng·h/mL; Tmax [20]: 2 h; half-life [24]: 7.34 h
O=C1c2ccccc2-n2c1nc1c(c2=O)CCCC1	1.62 L/kg	54.9 µM (≈ 13.8 µg/mL)	30.1%	73.4 µM (≈ 18.5 µg/mL)	18%	19900 ng·h/mL	4.67 h	5.67 mL/min/kg	1 µg/mL	8.7 µg/mL (≈ 34.5 µM)	85.4 ×10⁻⁶ cm/s	2030 ng/mL	> 1	3.98 h	0.043	52.4 ×10⁻⁶ cm/s	0.5 µg/mL (≈ 1.98 µM)	53 µM (≈ 13.4 µg/mL)	10.5 µg/mL (≈ 41.6 µM)	16500 ng·h/mL	log10cfu [25]: 4.88; Activity [26]: Non-toxic; Activity [27]: Non-toxic; half-life [28]: 4.99 h; Tmax [29]: 1.5 h; Activity [30]: Non-toxic; log10cfu [31]: 6.6; Activity [32]: Non-toxic; Activity [33]: >= 25 ug; AUC(0-inf) [34]: 5280 ng·h/mL; Cmax [35]: 2260 ng/mL; Tmax [36]: 0.5 h; log10cfu [37]: 6.5; Cmax [38]: 1930 ng/mL; log10cfu [39]: 4.89; Activity [40]: >= 25 ug; AUC(0-inf) [41]: 2570 ng·h/mL; half-life [24]: 6.29 h
